ChEMBL document CHEMBL4041520, “Novel pyrimidine-2,4-dione-1,2,3-triazole and furo[2,3-d]pyrimidine-2-one-1,2,3-triazole hybrids as potential anti-cancer agents: Synthesis, computational and X-ray analysis and biological evaluation” (Eur J Med Chem, 2017)
Activity calls are given as the source filed them. No cut-off for these calls is given here.

Tests used:
[1] = Mitochondrial toxicity in human HepG2 cells grown in presence of glucose; format: cell-based
[2] = tested on: HepG2; assay: Antiproliferative activity against human HepG2 cells after 72 hrs by MTT assay; format: functional, cell-based; conditions: HepG2, 72 h
Outline: (§1)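 Monolayers grown in DMEM with 10% FBS and 2 mM L-glutamine at 37 °C, 5% CO2. Cells seeded at 5000 per well on day 0. Compounds added in five 10-fold dilutions (0.01–100 µM), DMSO ≤0.1%, for 72 h. MTT absorbance converted to percentage growth versus untreated wells. IC50 by linear regression of the dose-response curve; highest concentration reported when not reached. Quadruplicate points, three experiments.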

[3] = tested on: HepG2; assay: Induction of apoptosis in human HepG2 cells assessed as late apoptotic cells at 2 times antiproliferative IC50 after 48 hrs by Annexin-V FITC/propidium iodide staining based fluorescence microscopic method relative to control; format: functional
Outline: (§2)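 Cells seeded in 8-well chamber slides and exposed to compound at 2× IC50 for 48 h. After washing in incubation buffer, Annexin-V-FITC labelling for 15 min at room temperature. Cells fixed with 20% glycerol; PI used as nuclear stain. Scored by fluorescence microscopy as viable (PI-/AnnV-), early apoptotic (PI-/AnnV+), late apoptotic/primary necrotic (PI+/AnnV+) or secondary necrotic (PI+) percentages.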

[4] = target: Wee1-like protein kinase (Homo sapiens) (UniProt P30291); assay: Inhibition of Wee-1 kinase phosphorylation in human HepG2 cells at 2 times antiproliferative IC50 after 48 hrs by Western blot method; format: cell-based
Outline: (§3)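 Cells seeded at 200000 per well and treated at 2× IC50 for 48 h. Lysed in RIPA buffer with protease inhibitors. 50 µg protein run on 12% Tris-glycine gels and transferred to PVDF. Blocked in 4% BSA/TBST, probed overnight at 4 °C with anti-p-SK1, ASAH1 or p-Wee1, then HRP secondary. Chemiluminescent detection; densitometry normalized to alpha-tubulin. Two independent experiments, mean ± SD.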

[5] = Mitochondrial toxicity in human HepG2 cells grown in presence of galactose; format: cell-based
Outline: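 HepG2 kept for more than 5 passages in glucose-free DMEM with 10 mM galactose, 2 mM glutamine, 5 mM HEPES, 10% FBS and 1 mM sodium pyruvate.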

[6] = tested on: HepG2; assay: Induction of apoptosis in human HepG2 cells assessed as secondary necrotic cells at 2 times antiproliferative IC50 after 48 hrs by Annexin-V FITC/propidium iodide staining based fluorescence microscopic method (reference value: 5.2%); format: functional; outline: as §2
[7] = target: Wee1-like protein kinase (Homo sapiens) (UniProt P30291); assay: Inhibition of Wee-1 kinase in human HepG2 cells assessed as downregulation of ASAH at 2 times antiproliferative IC50 after 48 hrs by Western blot method; format: cell-based; outline: as §3
[8] = tested on: NIH3T3; assay: Antiproliferative activity against mouse NIH/3T3 cells after 72 hrs by MTT assay; format: cell-based; conditions: NIH3T3, 72 h; outline: as §1
[9] = tested on: CFPAC-1; assay: Antiproliferative activity against human CFPAC-1 cells after 72 hrs by MTT assay; format: functional, cell-based; conditions: CFPAC-1, 72 h; outline: as §1
[10] = tested on: HeLa; assay: Antiproliferative activity against human HeLa cells after 72 hrs by MTT assay; format: functional, cell-based; outline: as §1
[11] = tested on: SW-620; assay: Antiproliferative activity against human SW620 cells after 72 hrs by MTT assay; format: functional, cell-based; conditions: SW-620, 72 h; outline: as §1
[12] = tested on: HepG2; assay: Induction of apoptosis in human HepG2 cells assessed as early apoptotic cells at 2 times antiproliferative IC50 after 48 hrs by Annexin-V FITC/propidium iodide staining based fluorescence microscopic method (reference value: 0.6%); format: functional; outline: as §2
[13] = tested on: A549; assay: Antiproliferative activity against human A549 cells after 72 hrs by MTT assay; format: functional, cell-based; conditions: A549, 72 h; outline: as §1
[14] = target: Wee1-like protein kinase (Homo sapiens) (UniProt P30291); assay: Inhibition of Wee-1 kinase in human HepG2 cells assessed as reduction in SK1 phosphorylation at 2 times antiproliferative IC50 after 48 hrs by Western blot method; format: cell-based; outline: as §3
[15] = tested on: HepG2; assay: Induction of apoptosis in human HepG2 cells assessed as viable cells at 2 times antiproliferative IC50 after 48 hrs by Annexin-V FITC/propidium iodide staining based fluorescence microscopic method (reference value: 94.2%); format: functional; outline: as §2
[16] = target: Wee1-like protein kinase (Homo sapiens) (UniProt P30291); assay: Inhibition of Wee-1 kinase in human HeLa cells assessed as reduction in SK1 phosphorylation at 2 times antiproliferative IC50 after 48 hrs by Western blot method; format: cell-based; outline: as §3
[17] = tested on: HeLa; assay: Induction of apoptosis in human HeLa cells assessed as early apoptotic cells at 2 times antiproliferative IC50 after 48 hrs by Annexin-V FITC/propidium iodide staining based fluorescence microscopic method (reference value: 20.4%); format: functional; outline: as §2
[18] = tested on: HeLa; assay: Induction of apoptosis in human HeLa cells assessed as secondary necrotic cells at 2 times antiproliferative IC50 after 48 hrs by Annexin-V FITC/propidium iodide staining based fluorescence microscopic method (reference value: 2.3%); format: functional; outline: as §2
[19] = tested on: HeLa; assay: Induction of apoptosis in human HeLa cells assessed as late apoptotic cells at 2 times antiproliferative IC50 after 48 hrs by Annexin-V FITC/propidium iodide staining based fluorescence microscopic method (reference value: 2.3%); format: functional; outline: as §2
[20] = target: Wee1-like protein kinase (Homo sapiens) (UniProt P30291); assay: Inhibition of Wee-1 kinase phosphorylation in human HeLa cells at 2 times antiproliferative IC50 after 48 hrs by Western blot method; format: cell-based; outline: as §3
[21] = tested on: HeLa; assay: Induction of apoptosis in human HeLa cells assessed as viable cells at 2 times antiproliferative IC50 after 48 hrs by Annexin-V FITC/propidium iodide staining based fluorescence microscopic method (reference value: 75%); format: functional; outline: as §2
[22] = target: Wee1-like protein kinase (Homo sapiens) (UniProt P30291); assay: Inhibition of Wee-1 kinase in human HeLa cells assessed as downregulation of ASAH at 2 times antiproliferative IC50 after 48 hrs by Western blot method; format: cell-based; outline: as §3

Wee1-like protein kinase (Homo sapiens), sequence (P30291 whole entry, looked up): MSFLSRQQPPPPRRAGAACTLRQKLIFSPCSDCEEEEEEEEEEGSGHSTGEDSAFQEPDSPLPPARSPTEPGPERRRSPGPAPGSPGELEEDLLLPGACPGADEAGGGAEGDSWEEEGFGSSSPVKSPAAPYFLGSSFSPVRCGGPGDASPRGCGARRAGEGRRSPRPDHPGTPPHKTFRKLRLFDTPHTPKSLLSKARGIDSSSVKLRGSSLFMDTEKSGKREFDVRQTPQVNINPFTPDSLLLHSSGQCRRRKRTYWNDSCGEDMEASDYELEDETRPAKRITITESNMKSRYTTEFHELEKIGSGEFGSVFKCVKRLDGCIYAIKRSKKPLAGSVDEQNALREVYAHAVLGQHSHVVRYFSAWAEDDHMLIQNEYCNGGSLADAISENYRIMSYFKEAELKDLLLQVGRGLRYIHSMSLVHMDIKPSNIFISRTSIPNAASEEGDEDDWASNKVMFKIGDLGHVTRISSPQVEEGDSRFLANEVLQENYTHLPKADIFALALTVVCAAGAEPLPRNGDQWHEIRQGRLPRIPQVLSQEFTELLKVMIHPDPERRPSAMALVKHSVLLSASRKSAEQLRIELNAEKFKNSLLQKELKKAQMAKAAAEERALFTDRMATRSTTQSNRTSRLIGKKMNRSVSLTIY

Row | IC50 [2] [µM] | inhibition [4] | inhibition [7] | IC50 [10] [µM] | IC50 [11] [µM] | IC50 [13] [µM] | inhibition [14] | Structure (SMILES) | IC50 [1] [µM] | Activity [3] [%] | IC50 [5] [µM] | Activity [6] [%] | IC50 [8] [µM] | IC50 [9] [µM] | Activity [12] [%] | Activity [15] [%] | other results
1 | 4.47 | Active | inactive | 12.6 | 9.82 | 25.4 | inactive | O=c1c(Br)cn(Cc2cn(-c3ccc(F)cc3)nn2)c(=O)n1Cc1cn(-c2ccc(F)cc2)nn1 | 4.78 | 0 | 4.57 | 0.5 | 0.07 | 6.87 | 26.6 | 72.9 | –
2 | 3.62 | Active | Active | 6.13 | 5.63 | 7.41 | Active | O=c1c(Br)cn(Cc2cn(-c3ccc(Cl)cc3)nn2)c(=O)n1Cc1cn(-c2ccc(Cl)cc2)nn1 | 3.82 | 0 | 7.1 | 15.2 | 0.37 | 5.92 | 34.8 | 50 | –
3 | 7.11 | – | – | 1.64 | 7.86 | 5.33 | – | O=c1c(Br)cn(Cc2cn(-c3ccccc3F)nn2)c(=O)n1Cc1cn(-c2ccccc2F)nn1 | 7.11 | – | 4.67 | – | 0.59 | 4.53 | – | – | inhibition [16]: inactive; Activity [17]: 23.9%; Activity [18]: 3%; Activity [19]: 1.8%; inhibition [20]: inactive; Activity [21]: 71.3%; inhibition [22]: inactive
